The subject of data set [1] is cisplatin-induced mechanical allodynia. Nature of the data set: Von Frey test, cisplatin-induced mechanical allodynia in mice. It is filed as in vivo.
Another data set deals with IENF density. Nature of the data set: Intra-epidermal nerve fiber. It is filed as in vivo, mice. The method in brief: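 Plantar hind-paw biopsies were cut as 25 μm frozen sections and stained for PGP9.5 and collagen IV, then imaged by confocal. IENFs crossing the dermal–epidermal junction were counted per mm of epidermis. Five random images per mouse, 4 mice/group, blinded analysis.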

The next data set relates to rat DRG neurons. Nature of the data set: Mitochondrial movement in cultured DRG neurons. It is filed as cell-based. The note with it: rat DRG neuron cultures, 3 hours. The method in brief:
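Commercial DRG neurons were cultured 5–7 days, then given BacMam 2.0 GFP mitochondrial label 24 h before treatment. […] Live imaging was done at 37°C in CO2-independent Hibernate E medium that still contained the drugs, and mitochondrial movement was scored.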

Data set [2] relates to cisplatin-induced numbness. Nature of the data set: Adhesive removal test. To be noted: mice, treatment starting after 2 rounds of cisplatin, tested in week 5. Type of data set: in vivo. The gist of the method:
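Test compound in 20% 2-hydroxypropyl-β-cyclodextrin + 0.5% hydroxypropyl methylcellulose in water, given i.p. at 3 or 10 mg/kg. A round adhesive patch was placed on the plantar hind paws. Time to a behavioural response (shaking, attempted removal) was recorded within a 15-minute test.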

Data set [3] relates to α-tubulin acetylation in SK-N-BE2 cells. The data set is described as follows: Western blot of acetylated α-tubulin in SK-N-BE2 cells. The note with it: 5 hours. Type of data set: cell-based. The gist of the method:
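SK-N-BE2 cells grown to 70% confluence, then exposed 5 h to test compound in DMSO (0.1% DMSO final in all wells). Cells PBS-washed, lysed in cold RIPA buffer with protease inhibitors and PMSF, sonicated, and centrifuged. Supernatants immunoblotted for acetylated α-tubulin (mouse monoclonal) and, as a non-HDAC6 substrate, histone H2BK5ac (rabbit polyclonal).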
Background: In western blotting, separated proteins are transferred to a membrane and probed.

The test system of another data set is Cox IV, SDHA and VDAC. Nature of the data set: Western blot of mitochondrial proteins in tibial nerves. It is filed as in vivo, mice. The note with it: 2 rounds of cisplatin and 11 injections.
Another data set deals with HDAC1-9. Nature of the data set: HDAC enzyme assays, other isoforms. It is filed as biochemical. The method in brief:
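Test compound was diluted in 50 mM HEPES pH 7.4, 100 mM KCl, 0.001% Tween-20, 0.05% BSA and 20 μM TCEP, then preincubated 24 h with recombinant HDAC enzyme. Substrate at Km, with trypsin, was then added: acetyl-lysine tripeptide for HDAC1/2/3/6, trifluoroacetyl-lysine tripeptide for HDAC4/5/7/8/9. […] release was read over 30 min and the linear rate taken. IC50 came from a 4-parameter fit.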

The next data set has as its system DRG neurons. The data set is described as follows: Mitochondrial bioenergetics in DRG neurons isolated from treated mice. Type of data set: in vivo. The gist of the method: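 Cells were cultured overnight in an XF24 plate in Ham's F10 + N2, switched to XF medium 1 h before the run. Injections: oligomycin 2 μM, FCCP 4 μM, rotenone/antimycin A 2 μM each. Cycles: 2-min mix/3-min wait/2-min measure ×3. OCR was normalised to protein; basal, ATP-linked, leak and maximal respiration were derived.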

Data set [4] concerns cisplatin-induced spontaneous pain. To be noted: cisplatin-treated mice, 2 weeks of daily treatment.
Data set [5] relates to paclitaxel-induced mechanical allodynia. Nature of the data set: Von Frey test, paclitaxel-induced mechanical allodynia in rats. It is filed as in vivo. The note with it: 3 mg/kg oral twice daily for 7 days, last day tested.
Data set [6] is described as follows: In vivo pharmacokinetics in mice. The note with it: 5 mg/kg i.p. The method in brief:
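Mice were fasted overnight and given a single 5 mg/kg i.p. dose in 10% dimethylacetamide + 10% Solutol HS 15 in saline. Retro-orbital blood was taken at 5, 15, 30 min and 1, 2, 4, 8, 24 h. Plasma was spun at 2,000 × g, 5 min, 4°C. Levels were measured by LC-MS/MS against a standard curve in mouse plasma, then PK parameters calculated; n=3/group.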

A further data set relates to GFAP expression. Nature of the data set: GFAP immunofluorescence in spinal cord dorsal horn. The note with it: cisplatin-treated mice, 3 doses of 10 mg/kg. It is filed as in vivo.
For data set [7], the system named is histone acetylation in SK-N-BE2 cells. The data set is described as follows: Western blot of histone acetylation. It is filed as cell-based. To be noted: 5 hours, 3 nM to 10 μM. The gist of the method: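 SK-N-BE2 cells at 70% confluence were treated 5 h with test compound at 3 nM–10 μM final, with DMSO 0.1% total. Cells were washed in cold PBS and lysed in RIPA with protease inhibitors/PMSF, 10 min on ice. Lysates were sonicated and centrifuged. Supernatants were immunoblotted for histone H2BK5ac (rabbit polyclonal) and acetylated α-tubulin (mouse monoclonal).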

For another data set, the system named is α-tubulin acetylation. The data set is described as follows: Western blot of acetylated α-tubulin in tibial nerves. The note with it: mice, saline or cisplatin followed by 11 doses. Type of data set: in vivo. The gist of the method: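 Tibial nerves were first run in an XF24 OCR assay (XF medium with 5.5 mM glucose, 0.5 mM pyruvate, 1 mM glutamine). The same nerves were then western-blotted for acetylated α-tubulin with a rabbit monoclonal.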

Data set [8] relates to tibial nerve mitochondrial respiration. Nature of the data set: Mitochondrial bioenergetics. Type of data set: in vivo, mice. The method in brief: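 Tibial nerves were run in an islet-capture XF24 plate in XF medium with 5.5 mM glucose, 0.5 mM pyruvate and 1 mM glutamine. Oligomycin (12 μM), FCCP (20 μM) and rotenone/antimycin A (20 μM each) were injected in sequence, with 4 cycles (3-min mix/3-min wait/4-min measure) at baseline and after each injection. Basal, ATP-linked, proton leak, maximal and non-mitochondrial OCR were derived.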

The test system of data set [9] is HDAC6 compared with Class I HDACs. The note with it: 42; cited from earlier work.

Where only a bound is given, the exact number is not on record here.

Turning to ACY-1083, in data set [1] (10 mg/kg), the “mechanical sensitivity in the absence of cisplatin treatment” value was “did not alter mechanical sensitivity”. Further, the “time after the first dose at which the effect was first detected” value in data set [1] (10 mg/kg i.p.) is 24 h. For the same molecule, the “effect of a second round of 7 daily injections on mechanical allodynia” value in data set [1] (10 mg/kg, 7 days, 7 days rest) is reported as “transiently reversed cisplatin-induced mechanical allodynia again”. For the same molecule, the “prevention of development of mechanical allodynia” value in data set [1] (administered i.p. 1 hour prior to each dose of cisplatin) was “capable of preventing the development of mechanical allodynia”. The “IENF density in cisplatin-treated mice, prolonged regimen” value with IENF density (2 cycles of cisplatin and 11 doses) is given as “completely reversed the cisplatin-induced loss of IENFs”. Further, in the data set on IENF density (short-term treatment), the “IENF density in cisplatin-treated mice, short-term treatment” value was “had no effect on IENF density”. Moreover, the “percentage of moving mitochondria, co-administration with cisplatin” value in the data set with rat DRG neurons (100 nM with cisplatin 80 μM) was “prevented this cisplatin-induced decrease in mitochondrial transport”. Moreover, the “cisplatin-induced numbness: time to respond to adhesive patch” value in data set [2] is “normalized the response time”. Further, the “selectivity towards HDAC6 in cells (α-tubulin vs histone acetylation)” value in data set [3] is listed as “over 300 fold”. In addition, in [3] (3 nM to 10 μM), the “concentration at which the increase in α-tubulin acetylation starts” value came out at 30 nM. In addition, the “Cox IV levels in tibial nerve of cisplatin-treated mice” value in the data set on Cox IV, SDHA and VDAC is listed as “normalized Cox IV levels”. In the data set on HDAC1-9, the “inhibitory activity against other enzymes” value is “negligible inhibitory activity against other enzymes”. The “selectivity for HDAC6 over all other HDAC isoforms tested” value in the data set with HDAC1-9 (HDAC1-9) is 260 fold. In the data set on DRG neurons (2 rounds of cisplatin and 11 injections), the “mitochondrial bioenergetics in DRG neurons of cisplatin-treated mice” value was “did not detect a similar recovery”. The “mitochondrial bioenergetics in DRG neurons, treatment alone” value in the data set on DRG neurons (mice without cisplatin, either time point) was “did not have any effect on mitochondrial bioenergetics in DRG neurons”. Further, the “mitochondrial bioenergetics in DRG neurons of cisplatin-treated mice” value with DRG neurons (two weeks of treatment, 2 weeks after the last dose) was “significant recovery of mitochondrial bioenergetics”. Besides, the “spontaneous pain: preference for retigabine-paired light chamber” value in data set [4] was “did not develop a preference for the retigabine-paired light chamber”. The “persistence of the protective effect after the last dose” value in data set [5] was not below 3 days. Moreover, in data set [6], the “biologically active plasma exposure after dosing” value worked out at 8 hours, the “half-life (T1/2)” value was 3.5 h and the “maximum plasma concentration (Cmax)” value turned out to be 936 ng/mL. Moreover, in the data set with GFAP expression, the “GFAP expression in dorsal horn of spinal cord” value was “normalized GFAP expression to levels comparable to saline-treated animals”. The “concentration at which an effect on histone acetylation is evident” value in [7] worked out at 10 µM. The “α-tubulin acetylation in tibial nerves” value in the data set on α-tubulin acetylation is recorded as “increased α-tubulin acetylation”. Also, in [8] (2 cycles of cisplatin followed by 11 doses), the “mitochondrial respiration in tibial nerve of cisplatin-treated mice” value is “normalized all aspects of the cisplatin-induced decrease in mitochondrial respiration”. Besides, the “mitochondrial bioenergetics in tibial nerve, treatment alone” value in [8] (mice without cisplatin, 11 doses) is on record as “did not have any effect on mitochondrial bioenergetics”.

Take `O=C(CCCCCCNC(=O)c1cnc(N(c2ccccc2)c2ccccc2)nc1)NO` [ACY-1215, Ricolinostat, reference compound]: in data set [1] (30 mg/kg oral daily for two weeks, last time point tested), the “persistence of the beneficial effect after completion of treatment” value is listed as “still present one week after completion of treatment”. Further, the “selectivity against HDAC6 compared with Class I HDACs” value in [9] is listed as “over 10 fold”.

On to `N.N.[Cl][Pt][Cl]` [cisplatin, Cisplatin, reference compound], for which the “IENF density in plantar surface of the paw” value in the data set with IENF density (mice, 2 cycles of cisplatin) is given as “reduced the IENF density”. In addition, the “percentage of moving mitochondria” value in the data set on rat DRG neurons (cisplatin 80 μM, vs vehicle) is “decreased the percentage of moving mitochondria”. The “mitochondrial bioenergetics in DRG neurons” value with DRG neurons (mice, 2 rounds of cisplatin) is “overall decrease in mitochondrial bioenergetics”. In [8] (mice, 2 cycles of cisplatin 2.3 mg/kg i.p. x 5 days), the “mitochondrial respiration in tibial nerves” value is “significantly decreased mitochondrial respiration”.

The record behind these values is paper PMC5435512 (Pain, 2017).
